The source made the active and inactive calls. The calls are words filed in the database; no cut-off is given here.

Assay [1] deals with T1, Sphingomyelin phosphodiesterase (Homo sapiens) (UniProt P17405).
T1 sequence (whole entry): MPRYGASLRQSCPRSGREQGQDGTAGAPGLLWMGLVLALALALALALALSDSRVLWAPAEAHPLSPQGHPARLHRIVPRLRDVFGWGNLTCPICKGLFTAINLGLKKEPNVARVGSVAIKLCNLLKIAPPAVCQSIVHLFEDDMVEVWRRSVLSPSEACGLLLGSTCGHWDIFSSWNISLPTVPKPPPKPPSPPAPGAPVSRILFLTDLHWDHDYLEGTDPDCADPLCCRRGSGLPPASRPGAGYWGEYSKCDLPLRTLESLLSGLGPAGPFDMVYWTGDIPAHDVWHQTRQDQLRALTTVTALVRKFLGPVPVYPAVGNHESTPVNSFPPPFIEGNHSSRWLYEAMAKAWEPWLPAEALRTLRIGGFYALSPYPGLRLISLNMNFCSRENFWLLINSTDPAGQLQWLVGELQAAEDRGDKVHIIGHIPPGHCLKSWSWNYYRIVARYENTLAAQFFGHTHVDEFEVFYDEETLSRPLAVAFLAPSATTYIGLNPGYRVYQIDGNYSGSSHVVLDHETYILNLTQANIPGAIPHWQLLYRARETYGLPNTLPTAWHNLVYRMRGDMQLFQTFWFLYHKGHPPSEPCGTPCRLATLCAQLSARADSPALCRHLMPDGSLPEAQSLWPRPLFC
The assay can be described thus: Inhibition of human aSMase using 6-hexadecanoylamino-4-methylumbelliferylphosphorylcholine as substrate at 100 uM preincubated for 30 mins prior substrate addition measured after 2 hrs by spectrophotometry.

The next assay has as its system HCT-116. The assay can be described thus: Cytotoxicity against human HCT116 cells after 24 hrs by MTT assay. It counts as functional. As to conditions: HCT-116, 24 h, read-out: LD50 (the source's name). In outline:
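Cells seeded at 10⁵ cells/mL; after 24 h medium replaced with fresh medium with or without test compounds across a concentration range. Viable cells counted by MTT after 24 h of treatment. LD₅₀ (µM) obtained by regression analysis of dose–response curves from two experiments with triplicates. HCT116 kept in low-glucose DMEM with 10% FBS at 37 °C, 5% CO2; cells used at about 80% confluence.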
(In general: Tetrazolium dyes change colour on reduction, which living cells bring about.)

Assay [2] has as its target T2, Ceramide glucosyltransferase (Homo sapiens) (UniProt Q16739).
T2 sequence (whole entry): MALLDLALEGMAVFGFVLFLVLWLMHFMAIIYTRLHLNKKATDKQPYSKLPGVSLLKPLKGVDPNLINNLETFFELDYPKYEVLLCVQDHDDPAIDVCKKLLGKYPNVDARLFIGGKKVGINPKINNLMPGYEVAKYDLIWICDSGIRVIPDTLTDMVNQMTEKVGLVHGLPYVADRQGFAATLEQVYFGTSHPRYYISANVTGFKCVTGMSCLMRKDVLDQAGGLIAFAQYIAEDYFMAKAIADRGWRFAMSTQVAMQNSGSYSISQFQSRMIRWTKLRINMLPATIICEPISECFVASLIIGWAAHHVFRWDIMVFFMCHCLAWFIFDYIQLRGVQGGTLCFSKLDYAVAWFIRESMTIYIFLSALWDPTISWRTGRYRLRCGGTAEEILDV
The assay can be described thus: Inhibition of GlcCer synthase in human A549 cells using CerC6NBD as substrate preincubated for 24 hrs prior substrate addition measured after 3 hrs by HPLC-FD analysis. It counts as cell-based.

The target of assay [3] is Neutral ceramidase (Homo sapiens) (UniProt Q9NR71). Nature of the assay: Inhibition of nCDase using CerC12NBD as substrate after 1 hr by HPLC-FD analysis. A digest of the protocol:
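Moh. pAS cells transfected to overexpress neutral ceramidase. Lysates (sonicated in 1 mM Tris–HCl, 0.1 mM EDTA, pH 7.5) incubated 1 h, 37 °C, with 5 µM CerC12NBD in 25 mM Tris–HCl pH 7.5, 1% sodium cholate, ±50 µM compound. Intact cells treated 4 h with 50 µM compound before lysis and assay. Read-out HPLC-fluorescence.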

Assay [4] addresses T3, Acid ceramidase (Homo sapiens, UniProt Q13510).
T3 sequence (Q13510 whole entry): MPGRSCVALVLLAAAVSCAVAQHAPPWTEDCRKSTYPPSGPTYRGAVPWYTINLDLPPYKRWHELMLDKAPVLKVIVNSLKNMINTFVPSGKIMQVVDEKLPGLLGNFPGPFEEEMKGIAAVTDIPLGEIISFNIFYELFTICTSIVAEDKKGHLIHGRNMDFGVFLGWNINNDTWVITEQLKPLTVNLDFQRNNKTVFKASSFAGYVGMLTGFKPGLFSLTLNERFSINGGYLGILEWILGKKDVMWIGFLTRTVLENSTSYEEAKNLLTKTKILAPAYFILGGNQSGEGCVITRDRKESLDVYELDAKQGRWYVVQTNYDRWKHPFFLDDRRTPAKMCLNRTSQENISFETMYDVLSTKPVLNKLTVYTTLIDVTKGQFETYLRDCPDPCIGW
The assay can be described thus: Inhibition of aCDase using RBM14C12 as substrate after 1 hr by HPLC-FD analysis.

Assay [5] concerns the target T3, Acid ceramidase. The assay can be described thus: Inhibition of aCDase in Moh.pAS AcCer10X cells using RBM14C12 as substrate after 1 hr by HPLC-FD analysis. It counts as cell-based.
Assay [6] deals with A549. Nature of the assay: Inhibition of SM synthase in human A549 cells using CerC6NBD as substrate preincubated for 24 hrs prior substrate addition measured after 3 hrs by HPLC-FD analysis. It counts as cell-based.
Assay [7] relates to A549. Nature of the assay: Effect on sphingolipidome in human A549 cells assessed as increase in total ceramides at 10 uM after 24 hrs by UPLC-TOF analysis. It counts as functional, cell-based. A digest of the protocol: (§1)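 Cells incubated with compound at 10 µM, 24 h (A549) or 14 h (HCT116); lipids then extracted and profiled. Long-chain bases and phosphates were read by LC-MS/MS (positive electrospray, selected reaction monitoring, C17-dihydrosphingosine and C17-dihydrosphingosine-1-phosphate transitions monitored). Amounts expressed as pmol per 10⁶ cells. Mean ± SD of triplicates; unpaired two-tailed t-test versus control.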

Assay [8] relates to A549. The assay can be described thus: Effect on sphingolipidome in human A549 cells assessed as increase in dihydroceramide per 10^6 cells at 10 uM after 24 hrs by UPLC-TOF analysis relative to control (reference value: 6.5 +/- 0.42 pmol/10^6 cells). It counts as functional. In outline: as §1
The test system of assay [9] is A549. Nature of the assay: Cytotoxicity against human A549 cells after 24 hrs by MTT assay. It counts as functional. As to conditions: A549, 24 h, read-out: LD50 (the source's name).

Neutral ceramidase (Homo sapiens), sequence (Q9NR71 whole entry): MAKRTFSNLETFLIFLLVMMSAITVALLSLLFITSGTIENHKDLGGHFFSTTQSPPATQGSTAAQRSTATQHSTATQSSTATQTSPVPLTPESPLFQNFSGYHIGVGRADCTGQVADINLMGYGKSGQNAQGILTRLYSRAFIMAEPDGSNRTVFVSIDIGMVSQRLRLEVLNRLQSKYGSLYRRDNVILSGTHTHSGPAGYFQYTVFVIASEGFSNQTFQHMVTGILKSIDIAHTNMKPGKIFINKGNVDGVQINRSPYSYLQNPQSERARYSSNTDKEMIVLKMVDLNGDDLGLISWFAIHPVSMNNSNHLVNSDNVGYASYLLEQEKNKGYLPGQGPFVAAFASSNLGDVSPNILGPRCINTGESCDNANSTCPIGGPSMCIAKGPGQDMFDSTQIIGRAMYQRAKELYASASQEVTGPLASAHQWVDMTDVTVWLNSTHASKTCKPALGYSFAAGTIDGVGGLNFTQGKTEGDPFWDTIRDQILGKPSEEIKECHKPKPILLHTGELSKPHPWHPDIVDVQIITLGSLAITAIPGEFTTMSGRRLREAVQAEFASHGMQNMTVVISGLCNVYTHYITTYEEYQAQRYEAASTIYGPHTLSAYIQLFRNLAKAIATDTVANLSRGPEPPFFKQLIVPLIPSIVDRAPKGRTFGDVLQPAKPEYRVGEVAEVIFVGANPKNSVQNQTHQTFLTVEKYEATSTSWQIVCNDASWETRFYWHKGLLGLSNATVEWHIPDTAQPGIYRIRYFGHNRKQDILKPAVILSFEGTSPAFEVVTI

For the molecule `CCCCCCCCCCCCCS/C=C/[C@H](CO)NC(=O)C(C)(C)C`, the inhibition entry (in [1]; in [2]; in assay [3]; in the assay with A549 [6]) was “inactive” throughout. For the same molecule, the CC50 came to 30 µM with HCT-116 and 24 µM with A549 [9]. In addition, the IC50 at Acid ceramidase [4] and on Acid ceramidase [5] was 51 µM throughout. Moreover, the result with A549 [7] was inactive. Also, in the assay with A549 [8], the Activity was determined as 12.4 pmol.

Turning to `CCCCCCCCCCCCCS/C=C/[C@H](CO)NC(=O)CCCCCCC`, the inhibition result (in assay [1]; in [2]; in assay [3]; with A549 [6]) was “inactive” in each case. For the same molecule, the results for the CC50 with HCT-116 and in the assay with A549 [9] were 28 µM and 19 µM, respectively. Moreover, the IC50 against Acid ceramidase [4] and on Acid ceramidase [5] was 77 µM throughout. For the same molecule, the outcome in the assay with A549 [7] was inactive. For the same molecule, the Activity in the assay on A549 [8] is 22.9 pmol.

As for `CCCCCCCCCCCCCS/C=C/[C@H](CO)NC(=O)c1ccc(C(C)(C)C)cc1`, the inhibition result (in assay [1]; in assay [2]; in assay [3]; in the assay on A549 [6]) was “inactive” throughout. Besides, the CC50 stood at 81 µM in the assay with HCT-116 and 76 µM in the assay on A549 [9]. Also, the IC50 on Acid ceramidase [4] and against Acid ceramidase [5] was 315 µM throughout. Also, the outcome in the assay with A549 [7] and in the assay on A549 [8] was inactive.

The term IC50 denotes the point on the concentration scale where inhibition reaches its midpoint. Read a high IC50 as weaker potency in that assay.
